pIC50: −log10 of the molar value.
Legend:
MDA-MB-468 [1] = experiment: In vitro inhibitory activity against mammary carcinoma MDA 468 cell lines; format: functional, cell-based; settings: Homo sapiens
Outline: (§1)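 MDA 468 cells kept in RPMI 1640 with 10% FBS and antibiotics under 5% CO2. They were seeded at 2.5-3 × 10² per well and left 4 h to attach. Drug from 10 mM DMSO stocks was diluted to 1 pM–100 µM final (DMSO ≤0.25%), n = 8, and incubated 10 days. MTT was added for 4 h, formazan solubilized in DMSO/glycine buffer, and A550 read as a measure of viable cells.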

MCF7 [2] = experiment: In vitro inhibitory activity against mammary carcinoma MCF-7 cell lines; format: functional, cell-based; settings: Homo sapiens
Outline: (§2)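 Cells kept in RPMI 1640 with 10% FBS, penicillin and streptomycin, under 5% CO2, and subcultured twice weekly in log phase. They were seeded at 2.5-3 × 10² per well and left 4 h to adhere. Drug from 10 mM DMSO stocks was given at 1 pM–100 µM final (DMSO ≤0.25%), n = 8, for 7 days. MTT was added for 4 h, formazan dissolved in DMSO/glycine buffer, and absorbance read at 550 nm as viable cell number.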

T-24 = experiment: In vitro cytotoxicity against T24 human bladder cancer cell line
HT-29 = experiment: In vitro cytotoxicity against HT-29 human colon cancer cell line; format: functional, cell-based
IGR-37 cell line = experiment: In vitro cytotoxicity against […] human melanoma cancer cell line; format: functional, cell-based
MCF7 [3] = experiment: In vitro cytotoxicity against MCF-7 human breast cancer cell line with ER positive; format: functional, cell-based; outline: as §2
MCF7 [4] = experiment: In vitro cytotoxicity against MCF-7/Adr human breast cancer cell line; format: functional, cell-based; outline: as §2
MDA-MB-468 [5] = experiment: In vitro cytotoxicity against MDA 468 human breast cancer cell line with ER negative EGFR positive; format: functional, cell-based; outline: as §1
A204 = experiment: In vitro cytotoxicity against A204 human rhabdomyosarcoma cancer cell line; format: functional, cell-based
SK-BR-3 = experiment: In vitro cytotoxicity against SKBR 3 human breast cancer cell line with ER negative; format: functional, cell-based; outline: as §2
PC-3 = experiment: In vitro cytotoxicity against PC-3 human prostate cancer cell line; format: functional, cell-based; outline: as §2
T47D = experiment: In vitro cytotoxicity against T47D human breast cancer cell line with ER negative; format: functional, cell-based; outline: as §2
WiDr = experiment: In vitro cytotoxicity against WiDr human colon cancer cell line; format: functional, cell-based
MDA-MB-231 = experiment: In vitro cytotoxicity against MDA 231 human breast cancer cell line with EGFR positive erbB3 positive; format: functional, cell-based; outline: as §2
DU-145 = experiment: In vitro cytotoxicity against DU-145 human prostate cancer cell line; format: functional, cell-based; outline: as §2
ZR-75-1 = experiment: In vitro cytotoxicity against ZR 75 human breast cancer cell line with ER positive; format: functional, cell-based; outline: as §2
A2780 = experiment: In vitro cytotoxicity against A2780 human ovarian cancer cell line; format: functional, cell-based

| Structure (SMILES) | pIC50 (MDA-MB-468 [1]) | pIC50 (MCF7 [2]) | other results |
| --- | --- | --- | --- |
| c1ccc2sc(-c3ccc(N4CCCCC4)cc3)nc2c1 | < 5.00 | < 5.00 | – |
| Nc1ccc(-c2nc3ccccc3[nH]2)cc1 | < 5.00 | < 6.00 | – |
| Cc1cc(-c2nc3ccccc3s2)cc(Cl)c1N | < 9.00 | > 8.00 | – |
| Nc1ccc(-c2nc3ccccc3o2)cc1 | < 6.00 | > 8.00 | – |
| c1ccc2sc(-c3ccc(N4CCOCC4)cc3)nc2c1 | < 5.00 | < 5.00 | – |
| COc1cc(OC)c2nc(-c3ccc(N)cc3)sc2c1 | – | < 5.00 | – |
| c1ccc2sc(-c3ccncc3)nc2c1 | < 5.00 | < 5.00 | – |
| Nc1ccc(-c2nc3ccccc3s2)cc1O | < 5.00 | < 10.00 | – |
| N#Cc1cc(-c2nc3ccccc3s2)ccc1N | – | > 8.00 | – |
| Nc1ncc(-c2nc3ccccc3s2)cc1Br | > 8.00 | > 8.00 | – |
| Nc1ccc(-c2nc3ccccc3s2)cn1 | < 5.00 | < 5.00 | – |
| COc1cc(OC)c2sc(-c3ccc(N)cc3)nc2c1 | < 5.00 | < 5.00 | – |
| COc1cccc2sc(-c3ccc(N)cc3Cl)nc12 | < 5.00 | < 5.00 | – |
| Nc1ccc(-c2nc3cc(OCc4ccccc4)ccc3s2)c(Cl)c1 | < 5.00 | < 5.00 | – |
| Nc1ccc(-c2nc3ccccc3s2)cc1Cl | > 7.00 | > 10.00 | – |
| COc1ccc2nc(-c3ccc(N)c(I)c3)sc2c1 | > 10.00 | > 10.00 | – |
| COc1cc2nc(-c3ccc(N)cc3)sc2cc1OC | < 5.00 | < 5.00 | – |
| CCc1cc(-c2nc3ccccc3s2)ccc1N | > 10.00 | > 10.00 | – |
| Nc1ccc(-c2nc3cc(O)cc(O)c3s2)cc1 | – | < 5.00 | – |
| c1ccc2sc(-c3ccc(N4CCCC4)cc3)nc2c1 | – | > 6.00 | – |
| COc1ccc2nc(-c3ccc(N)cc3)sc2c1 | < 5.00 | > 10.00 | – |
| Nc1ccc(-c2nc3ccccc3s2)cc1 | > 9.00 | > 10.00 | pIC50 (T-24): < 4.52; pIC50 (HT-29): < 4.52; pIC50 (IGR-37 cell line): < 4.52; pIC50 (MCF7 [3]): 9.10; pIC50 (MCF7 [4]): < 5.00; pIC50 (MDA-MB-468 [5]): 8.80; pIC50 (A204): < 4.52; pIC50 (SK-BR-3): 8.09; pIC50 (PC-3): < 4.52; pIC50 (T47D): < 5.00; pIC50 (WiDr): < 4.52; pIC50 (MDA-MB-231): 7.77; pIC50 (DU-145): < 4.52; pIC50 (ZR-75-1): 7.55; pIC50 (A2780): < 4.52 |
| Nc1ccc(-c2nc3ccc(O)cc3s2)cc1 | < 5.00 | < 6.00 | – |

Source: ChEMBL document CHEMBL1129614, “Antitumor benzothiazoles. 3. Synthesis of 2-(4-aminophenyl)benzothiazoles and evaluation of their activities against breast cancer cell lines in vitro and in vivo” (J Med Chem, 1996)
